Laboratory results from PubChem BioAssay AID493091 (Sanford-Burnham Center for Chemical Genomics, 2011).
Values joined by “and” are separate entries in the source; they are usually repeats but may differ in a detail not shown here. Identical values can stand only once. The whole screen tested about 340,000 compounds, of which about 3,000 (0.88%) were called active.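 How the source made its calls: active means inhibition above about 50% at 20 µM (limit read from the data); inactive means the rest.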 The full list was thinned out, with actives kept by preference. Some structures have more than one record in an assay (separate samples or runs), and their calls can disagree.

The compounds below were run against Carboxy-terminal domain RNA polymerase II polypeptide A small phosphatase 1 (Homo sapiens) (UniProt Q9GZU7) (assay: Scp-1 phosphatase inhibitors, primary screen, biochemical, colorimetric, uHTS (AID 493091;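 further: plate controls were DMSO wells with enzyme for no effect and wells lacking enzyme for full effect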)). Conditions: Recombinant Scp1, phosphopeptide, malachite green phosphate absorbance; at 20 µM; stronger effect = higher value.
Carboxy-terminal domain RNA polymerase II polypeptide A small phosphatase 1 (Homo sapiens), sequence (Q9GZU7 76-261 limits assumed): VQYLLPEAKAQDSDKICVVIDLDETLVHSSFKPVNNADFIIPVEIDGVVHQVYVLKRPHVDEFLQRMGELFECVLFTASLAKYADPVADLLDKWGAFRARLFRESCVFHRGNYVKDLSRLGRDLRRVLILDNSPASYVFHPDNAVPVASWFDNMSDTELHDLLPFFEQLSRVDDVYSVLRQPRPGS
Method in brief: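 Test system: SCP-1 catalytic domain; Buffer or medium: Acidic Tris acetate buffer with magnesium and detergent; Also added: Phosphorylated 17-residue peptide substrate; Compound: single 20 µM dose, 1% DMSO; Schedule: enzyme reaction 45 min at room temperature, colour 5 min, stabilisation 30 min; Signal: Phosphate-binding colour reagent, absorbance read at 630 nm.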
With CCOC(=O)c1c(NC(=O)CNC2CCCc3ccccc32)sc(C(N)=O)c1C (stereo not drawn) the inhibition was -9.44% (inactive).
In the case of C=Cc1ccc(C(=O)N2CCCC(CCC(=O)N3CCN(c4ccccn4)CC3)C2)cc1 (stereo not drawn), the inhibition is reported as 87.9% (active).
In the case of CCC(=O)N(CCc1ccccc1)Cc1cc2cc(C)ccc2[nH]c1=O, the inhibition is reported as -1.18% (inactive).
With S=C(NCc1ccco1)NCc1ccccc1Cl the inhibition was -4.7% (inactive).
With CCOC(=O)N1CCN(c2c(NCCN3CCN(c4ccccc4F)CC3)c(=O)c2=O)CC1 the inhibition was -8.45% (inactive).
CCn1cc(CN2CCC(C(=O)Nc3cccc(-c4cccc(Cl)c4)c3)CC2)c(C)n1 was tested, and the inhibition was -4.7% (inactive).
In the case of Cc1ccc(CNC(=O)Cn2cnc3c(NCc4ccccc4)ncnc32)o1, the inhibition is reported as 1.29% (inactive).
With CCOC(=O)C1=C(C)c2ccccc2OC1(C)C(=O)OCC (stereo not drawn) the inhibition was 70.1% (active).
In the case of O=c1c2ccccc2oc2nc(C3CCCCC3)n(Cc3ccco3)c(=O)c12, the inhibition is reported as -2.2% (inactive).
In the case of O=[N+]([O-])c1ccc(N2CCOCC2)cc1, the inhibition is reported as -2.71% (inactive).
For CCCCCN1CC(O)=C(c2ccccc2)C1=N, the inhibition was -2.2% (inactive).
With CC(C)=CCN1CCN(Cc2cc3ccccc3[nH]2)CC1CCO (stereo not drawn) the inhibition was -3.55% (inactive).
In the case of COC(=O)CSc1ccc2nnc(CCNS(=O)(=O)c3ccc(C)cc3)n2n1, the inhibition is reported as -10.5% (inactive).
Cc1cc(C(=O)OCC(=O)N2c3ccccc3NC(=O)C2(C)C)c(C)n1-c1ccccc1 was tested, and the inhibition was -10.3% (inactive).
For COc1cc(SC)ccc1C(=O)N(Cc1ccccc1)c1ccccc1, the inhibition was -9.22% (inactive).
In the case of COc1ccc(NC(=O)c2ccco2)cc1NC(=O)c1ccc(C#N)cc1F, the inhibition is reported as 6.99% (inactive).
In the case of Cc1ccccc1NC(=O)CN1C(=O)N/C(=C\c2cccn2-c2cccc(C(=O)O)c2)C1=O, the inhibition is reported as 65.5% (active).
For COc1ccc(CNC(=O)COc2cccnc2[N+](=O)[O-])cc1, the inhibition was -6.82% (inactive).
CCCNC(=O)CCc1c(C)nc2c(c(C)nn2-c2ccccc2)c1C was tested, and the inhibition was -19% (inactive).
With CC(C)NC(=O)C(c1ccc(F)cc1)N(C(=O)CCC(=O)Nc1ccccn1)c1ccccc1F (stereo not drawn) the inhibition was -5.49% (inactive).
With CCOc1ccc(C(=O)CCN2CCOCC2)cc1 the inhibition was -2.17% (inactive).
Cc1ccc(Cc2nnc(SCC(=O)Nc3ccc(C)cc3C)[nH]c2=O)cc1 was tested, and the inhibition was 53.8% (active).
With CCOC(=O)c1cnn(Cc2ccccc2Cl)c1N the inhibition was -4.87% (inactive).
In the case of O=C(NCCCNCc1ccccc1)c1ccc(/C=N/O)nc1, the inhibition is reported as -4.62% (inactive).
COc1ccc(OCc2cc(C(=O)NCC3(C)COC3)no2)c(Cl)c1 was tested, and the inhibition was -1.65% (inactive).
With O=C(COC(=O)c1ccccc1O)NCc1ccco1 the inhibition was 67.2% (active).
With C[C@]1(C(=O)NCCc2c[nH]c3ccccc23)C=C[C@@H](Cc2ccccc2)N1C(=O)c1ccccc1 the inhibition was -5.17% (inactive).
Cc1nn2c3cc(N4CCOCC4)ccc3nc2c2ccccc12 was tested, and the inhibition was 7.49% (inactive).
With O=P(O)(CP(=O)(c1ccccc1)c1ccccc1)c1ccccc1 the inhibition was -4.63% (inactive).
In the case of Cc1cccc(NC(=O)c2cc(N3C(=O)CCC3=O)ccc2Cl)n1, the inhibition is reported as -6.1% (inactive).
With COc1ccccc1OCCOc1ccc(/C=C2\C(=N)N3N=C(C)SC3=NC2=O)cc1 the inhibition was -7.04% (inactive).
For CN(c1ccccc1)S(=O)(=O)c1ccc(Cl)c(C(=O)OCC(=O)N2CCOCC2)c1, the inhibition was -10.4% (inactive).
CCOC(=O)Cc1cc(=O)[nH]c(/N=C(\N)Nc2ccc(OC)cc2)n1 was tested, and the inhibition was -0.71% (inactive).
CSc1nnc(SCc2nc3sc(C(=O)O)c(C)c3c(=O)[nH]2)s1 was tested, and the inhibition was 74% (active).
With Cc1ccc(C(=O)N/N=C/c2cccc3ccccc23)cn1 the inhibition was 0.35% (inactive).
With N#Cc1c(N2CCCCC2)nc(N)c2c(N)nc(SCC(=O)O)cc12 the inhibition was 65.9% (active).
For COc1ccc(/C=C/C(=O)OCC(=O)NC2CCCCCC2)cc1OC, the inhibition was 53% (active).
COc1ccc(-n2cnnc2SCC(=O)Nc2cccc([N+](=O)[O-])c2)cc1 was tested, and the inhibition was -10.7% (inactive).
With CCN1/C(=C\c2ccc3ccccc3[n+]2CC)Sc2cc(C)ccc21 the inhibition was 21.8% (inactive).
With O=C(Nc1ccc(Cl)cc1)C1c2cccc[n+]2CC(=O)N1Cc1ccc2c(c1)OCO2 (stereo not drawn) the inhibition was 39.5% (inactive).
For O=C(Cn1cnc([N+](=O)[O-])n1)NCCc1ccccc1, the inhibition was -2.5% (inactive).
In the case of COc1ccc(/C(O)=C2/C(=O)C(=O)N(c3nc(C)c(C)s3)C2c2ccco2)cc1 (stereo not drawn), the inhibition is reported as -0.42% (inactive).
With Cc1nn(CCOc2ccc(Br)cc2)c(C)c1[N+](=O)[O-] the inhibition was -14.1% (inactive).
In the case of Cc1cc(/C=C2\SC(=O)N(C)C2=O)c(C)n1-c1cccc(C(=O)O)c1, the inhibition is reported as 54.7% (active).
CCOC(=O)c1oc2c(CN3CCN(CCO)CC3)c(O)c(CC)cc2c(=O)c1-c1nc2ccccc2s1 was tested, and the inhibition was -2.5% (inactive).
In the case of NS(=O)(=O)c1cccc(NC(=O)CSc2nc3ccccc3n2-c2ccccc2)c1, the inhibition is reported as -22.7% (inactive).
CC(=O)c1ccc(NC(=O)CSc2nc3ccccc3c(=O)n2CCCN2CCOCC2)cc1 was tested, and the inhibition was -7.5% (inactive).
In the case of CN(c1ccccc1)S(=O)(=O)c1ccc(Cl)c(C(=O)OCC(N)=O)c1, the inhibition is reported as -10.7% (inactive).
With COc1cc(/C=C/c2ccc(/C=C/c3cc(OC)c(OC)c(OC)c3)cc2)cc(OC)c1OC the inhibition was 4.65% (inactive).
For COc1cc2c(cc1OC)C1C(=O)c3cc(OS(C)(=O)=O)c(OC)cc3C1N(C)C2=O (stereo not drawn), the inhibition was 7.12% (inactive).
For Cc1ccc(COC(=O)CN2C(=O)NC3(CCCC3)C2=O)cc1, the inhibition was -2.24% (inactive).
In the case of CCN(CC)S(=O)(=O)c1cccc(-c2n[nH]c(=S)n2/N=C/c2ccc(C(=O)OC)cc2)c1, the inhibition is reported as -7.1% (inactive).
For CCOC(=O)C1(S(=O)(=O)c2ccc(Cl)cc2)CCN(Cc2ccccc2)CC1, the inhibition was -6.96% (inactive).
For Brc1ccc(-c2nnc(-c3ccccc3)o2)o1, the inhibition was 2.87% (inactive).
With Cc1ccnc(NS(=O)(=O)c2ccc(NC(=O)c3oc4ccccc4c3C)cc2)n1 the inhibition was -7.13% (inactive).
In the case of CC(C)C(O)C1CCN(Cc2nc(Cc3ccccc3Cl)no2)CC1 (stereo not drawn), the inhibition is reported as -2.82% (inactive).
CCN(Cc1cc2cc(C)ccc2[nH]c1=O)S(=O)(=O)c1ccccc1 was tested, and the inhibition was -4.68% (inactive).
In the case of O=C(CN1CCN(S(=O)(=O)/C=C/c2ccccc2)CC1)NC(=O)NCc1ccco1, the inhibition is reported as 52.3% (active).
In the case of Cn1cnc([N+](=O)[O-])c1Sc1ccccc1, the inhibition is reported as -15.4% (inactive).
With CN(CCOc1ccccc1)C(=O)c1cc(-c2ccco2)nc2ccccc12 the inhibition was 49% (inactive).
In the case of CCc1ccc(NC(=O)CS(=O)CC(=O)N2CCN(c3ccccc3F)CC2)cc1 (stereo not drawn), the inhibition is reported as -3.07% (inactive).
CC1CCCCC1NC(=O)c1cn(C)c2ccc(S(=O)(=O)N3CCOCC3)cc2c1=O (stereo not drawn) was tested, and the inhibition was -8.17% (inactive).
In the case of COc1ccc(NC(=O)N(C)C[C@H]2Oc3ccc(NC(=O)C4CC4)cc3C(=O)N([C@H](C)CO)C[C@@H]2C)cc1, the inhibition is reported as 67.9% (active).
With CCOc1ccc(-c2nnn(CC(=O)N3CCN(c4ccc(OC)cc4)CC3)n2)cc1OCC the inhibition was -1.29% (inactive).
In the case of CC(=O)N1CCN(C(=O)c2cc(-c3ccc(C)o3)nc3ccccc23)CC1, the inhibition is reported as -8.9% (inactive).
For Nc1ccc2nc3c(=O)[nH]c(=S)[nH]c3nc2c1, the inhibition was 78.4% (active).
CCOc1ccccc1Nc1nnc(SCC(=O)NCC2CCCO2)s1 (stereo not drawn) was tested, and the inhibition was -9.59% (inactive).
For CC(=O)c1ccc(NC(=O)C(C)N(C)CC(=O)Nc2ccccc2Cl)cc1 (stereo not drawn), the inhibition was 9.97% (inactive).
With Cc1c(CCO)c(=O)n(-c2ccccc2)n1S(=O)(=O)c1ccc(F)cc1 the inhibition was -6.22% (inactive).
With O=C(Nc1cc(S(=O)(=O)N2CCCCC2)ccc1Cl)C1COc2ccccc2O1 (stereo not drawn) the inhibition was 55.3% (active).
For O=C(Nc1cccnc1)c1cc([N+](=O)[O-])ccc1Cl, the inhibition was -5.04% (inactive).
For COc1ccc2[nH]c(=S)cc(C)c2c1, the inhibition was -4.32% (inactive).
In the case of O=C(CSc1nc2ccccc2c(=O)[nH]1)Nc1nc(-c2ccc(Br)cc2)cs1, the inhibition is reported as 3.75% (inactive).
O=C(CN1C(=O)COc2ccc(Cl)cc21)N1CCOCC1 was tested, and the inhibition was 3.98% (inactive).
In the case of COc1ccc(NS(=O)(=O)c2ccc(N3CCN(CCO)CC3)c([N+](=O)[O-])c2)cc1, the inhibition is reported as -2.43% (inactive).
In the case of C=CCn1c(=S)[nH]c2nc3c(cc2c1=O)COC(C)(C)C3, the inhibition is reported as -8.72% (inactive).
With CC(C)(C)OC(=O)C1=C(CO)CS[C@@H]2[C@H](NC(=O)Cc3ccccc3)C(=O)N12 the inhibition was 1.29% (inactive).
With O=C(C(NS(=O)(=O)c1cccc2nsnc12)c1ccccc1)N1CCN(c2ccccn2)CC1 (stereo not drawn) the inhibition was -0.35% (inactive).
With O=C(CCC(=O)N/N=C/c1ccc(Br)o1)N/N=C/c1ccc(Br)o1 the inhibition was 55% (active).
For O=C(Nc1cccc(F)c1)NC1CCCCCCC1, the inhibition was -10.5% (inactive).
For CC(=O)Nc1ccc(N2C(=O)CCC2=O)cc1C, the inhibition was 75.8% (active).
With COc1cccc(Cn2cc(/C=N/NC(=O)c3cc(O)cc(O)c3)c3ccccc32)c1 the inhibition was -15.4% (inactive).
With CC1CCC(NC(=O)CNC(=O)c2ccc3ccccc3c2)CC1 (stereo not drawn) the inhibition was -3.85% (inactive).
With Cc1nnc(SCc2cccc(Cl)c2)n(N)c1=O the inhibition was -7.11% (inactive).
With CO/N=C(\C(=O)N[C@@H]1C(=O)N2C(C(=O)O)=C(COC(C)=O)CS[C@H]12)c1csc(N)n1 (stereo in doubt) the inhibition was 69.7% (active) and 11.4% (inactive) and 72.2% (active).
For COc1ccc(CNS(=O)(=O)c2cc(-c3cc(C)no3)ccc2C(C)C)cc1, the inhibition was -11% (inactive).
With Cc1cc(O)c(C2(O)C(=O)Nc3ccccc32)cc1C (stereo not drawn) the inhibition was 2.83% (inactive).
In the case of O=C1CC2(CCN(C(=O)COc3ccc(F)cc3)CC2)Oc2ccccc21, the inhibition is reported as 1.25% (inactive).
